Reference: ChEMBL document CHEMBL1152754, “18F-labeled flavones for in vivo imaging of beta-amyloid plaques in Alzheimer's brains” (Bioorg Med Chem, 2009)
Blank lines part the entries; values can stand above or below the compound they belong to. Activity calls are given as the source filed them. No cut-off for these calls is given here.

Legend:
[1] = Displacement of [125I]DMFV from amyloid beta (1 to 42) aggregates
Outline: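 Aβ(1-42) aggregated at 0.25 mg/mL in 10 mM sodium phosphate with 1 mM EDTA, pH 7.4, 37 °C for 42 h. Competition: 0.02 nM [125I]DMFV, test compound at 0.2 pM–400 µM, and aggregates in 10% EtOH, incubated 3 h at room temperature. Bound ligand collected on GF/B filters and gamma-counted. IC50 taken from displacement curves; Ki by Cheng-Prusoff using DMFV Kd 12.3 nM.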

Mus musculus = species: Mus musculus; test: Binding affinity to amyloid beta (1 to 42) aggregates in Tg2576 mouse brain at 100 uM by fluorescent staining method; assay type: tissue-based
Outline: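 Tg2576 transgenic mice (female, 20 months old) killed by decapitation under isoflurane; brains frozen in powdered dry ice and cut into 10 µm serial cryosections. Sections incubated with a 100 µM solution of fluorescent ligand in 50% ethanol, washed twice for 3 min in 50% ethanol, imaged by fluorescence microscopy (excitation 450–490 nm). Adjacent sections immunostained with anti-β-amyloid monoclonal antibody, DAB chromogen.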

Brain [2] = test: Biodistribution in ddY mouse brain at 18.5 kBq, iv after 2 mins; assay type: ADME, organism-based; details: in vivo
Outline: (§1)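 Normal ddY mice (5 weeks old, 22–25 g) received 18.5 kBq of 18F-labeled agent by tail-vein injection in 100 µL saline containing 5 µL ethanol. Killed under isoflurane anesthesia at each time point; organs removed and weighed, radioactivity gamma-counted. Expressed as %ID/g, mean ± SD of 4–5 mice per interval.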

Brain [3] = test: Biodistribution in ddY mouse brain at 18.5 kBq, iv after 10 mins; assay type: ADME, organism-based; details: in vivo; outline: as §1
Blood [4] = test: Biodistribution in ddY mouse blood at 18.5 kBq, iv after 60 mins; assay type: ADME, organism-based; details: in vivo, 1 h; outline: as §1
Blood [5] = test: Biodistribution in ddY mouse blood at 18.5 kBq, iv after 30 mins; assay type: ADME, organism-based; details: in vivo, 0.5 h; outline: as §1
Blood [6] = test: Biodistribution in ddY mouse blood at 18.5 kBq, iv after 2 mins; assay type: ADME, organism-based; details: in vivo; outline: as §1
Blood [7] = test: Biodistribution in ddY mouse blood at 18.5 kBq, iv after 10 mins; assay type: ADME, organism-based; details: in vivo; outline: as §1
Brain [8] = test: Biodistribution in ddY mouse brain at 18.5 kBq, iv after 30 mins; assay type: ADME, organism-based; details: in vivo, 0.5 h; outline: as §1
Brain [9] = test: Biodistribution in ddY mouse brain at 18.5 kBq, iv after 60 mins; assay type: ADME, organism-based; details: in vivo, 1 h; outline: as §1
Bone [10] = test: Biodistribution in ddY mouse bone at 18.5 kBq, iv after 2 mins; assay type: ADME, organism-based, Bone element; details: in vivo; outline: as §1
Bone [11] = test: Biodistribution in ddY mouse bone at 18.5 kBq, iv after 10 mins; assay type: ADME, organism-based, Bone element; details: in vivo; outline: as §1
Bone [12] = test: Biodistribution in ddY mouse bone at 18.5 kBq, iv after 30 mins; assay type: ADME, organism-based, Bone element; details: in vivo, 0.5 h; outline: as §1
Bone [13] = test: Biodistribution in ddY mouse bone at 18.5 kBq, iv after 60 mins; assay type: ADME, organism-based, Bone element; details: in vivo, 1 h; outline: as §1

- Ki [1]: 321 nM
SMILES: Nc1ccc(-c2cc(=O)c3cc(OCCOCCF)ccc3o2)cc1

- Ki [1]: 110 nM
SMILES: CNc1ccc(-c2cc(=O)c3cc(F)ccc3o2)cc1

- Ki [1]: 54.5 nM
SMILES: CNc1ccc(-c2cc(=O)c3cc(OCCOCCF)ccc3o2)cc1

- Ki [1]: 99 nM
SMILES: CNc1ccc(-c2cc(=O)c3cc(OCCF)ccc3o2)cc1

- Drug uptake (Brain [2]): 4.17 % ID/g
- Drug uptake (Brain [3]): 3.62 % ID/g
- Drug uptake (Blood [4]): 3.25 % ID/g
- Drug uptake (Blood [5]): 2.53 % ID/g
- Drug uptake (Blood [6]): 2.8 % ID/g
- Drug uptake (Blood [7]): 2.71 % ID/g
- Drug uptake (Brain [8]): 1.89 % ID/g
- Drug uptake (Brain [9]): 2.19 % ID/g
- Drug uptake (Bone [10]): 2.02 % ID/g
- Drug uptake (Bone [11]): 2.83 % ID/g
- Drug uptake (Bone [12]): 4.51 % ID/g
- Drug uptake (Bone [13]): 6.21 % ID/g
SMILES: CN(C)c1ccc(-c2cc(=O)c3cc(OCC[18F])ccc3o2)cc1

The next lines start with the compound.

SMILES: CNc1ccc(-c2cc(=O)c3cc(OCCOCCOCCF)ccc3o2)cc1
- Ki [1]: 45.1 nM

SMILES: Nc1ccc(-c2cc(=O)c3cc(OCCF)ccc3o2)cc1
- Ki [1]: 234 nM

SMILES: CN(C)c1ccc(-c2cc(=O)c3cc(OCCF)ccc3o2)cc1
- Ki [1]: 5.3 nM
- Activity (Mus musculus): Active

SMILES: CN(C)c1ccc(-c2cc(=O)c3cc(OCCOCC[18F])ccc3o2)cc1
- Drug uptake (Brain [2]): 3.54 % ID/g
- Drug uptake (Brain [3]): 2.75 % ID/g
- Drug uptake (Blood [4]): 2.94 % ID/g
- Drug uptake (Blood [5]): 2.5 % ID/g
- Drug uptake (Blood [6]): 2.09 % ID/g
- Drug uptake (Blood [7]): 2.3 % ID/g
- Drug uptake (Brain [8]): 2 % ID/g
- Drug uptake (Brain [9]): 2.13 % ID/g
- Drug uptake (Bone [10]): 1.13 % ID/g
- Drug uptake (Bone [11]): 1.65 % ID/g
- Drug uptake (Bone [12]): 2.42 % ID/g
- Drug uptake (Bone [13]): 3.74 % ID/g

SMILES: CN(C)c1ccc(-c2cc(=O)c3cc(OCCOCCOCC[18F])ccc3o2)cc1
- Drug uptake (Brain [2]): 2.89 % ID/g
- Drug uptake (Brain [3]): 2.23 % ID/g
- Drug uptake (Blood [4]): 1.88 % ID/g
- Drug uptake (Blood [5]): 1.4 % ID/g
- Drug uptake (Blood [6]): 2.35 % ID/g
- Drug uptake (Blood [7]): 1.5 % ID/g
- Drug uptake (Brain [8]): 1.31 % ID/g
- Drug uptake (Brain [9]): 1.37 % ID/g
- Drug uptake (Bone [10]): 1.53 % ID/g
- Drug uptake (Bone [11]): 2.38 % ID/g
- Drug uptake (Bone [12]): 4.06 % ID/g
- Drug uptake (Bone [13]): 5.21 % ID/g

SMILES: CN(C)c1ccc(-c2cc(=O)c3cc(OCCOCCOCCF)ccc3o2)cc1
- Ki [1]: 19.3 nM
- Activity (Mus musculus): Active

SMILES: CN(C)c1ccc(-c2cc(=O)c3cc(OCCOCCF)ccc3o2)cc1
- Ki [1]: 14.4 nM
- Activity (Mus musculus): Active

SMILES: Nc1ccc(-c2cc(=O)c3cc(OCCOCCOCCF)ccc3o2)cc1
- Ki [1]: 234 nM

SMILES: Nc1ccc(-c2cc(=O)c3cc(F)ccc3o2)cc1
- Ki [1]: 260 nM

SMILES: CN(C)c1ccc(-c2cc(=O)c3cc(F)ccc3o2)cc1
- Ki [1]: 73.9 nM
